Source: ChEMBL document CHEMBL3864172, “New Peptidomimetic Boronates for Selective Inhibition of the Chymotrypsin-like Activity of the 26S Proteasome” (ACS Med Chem Lett, 2016)
The source made the active and inactive calls. No cut-off for these calls is given here.

How the values were obtained:
[1] = Cytotoxicity against HNDF cells harboring wild type p53 assessed as reduction in cell viability after 48 hrs by 7AAD-staining based FACS analysis; assay type: toxicity; conditions: human; for CC50 at 48 h: HNDF cells harboring wild type p53, read-out: LD50; for Activity: hndf, 48 h
Method in brief: (§1)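 Cells were exposed for 48 h to compound titrations from 0 to 5000 nM. Cell death was read out by 7AAD staining, and the LD50 was taken from dose-response curves. n=3.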

[2] = Cytotoxicity against human LCL cells harboring wild type p53 assessed as reduction in cell viability after 48 hrs by 7AAD-staining based FACS analysis; assay type: toxicity; conditions: for CC50 at 48 h: LCL cells harboring wild type p53, read-out: LD50; for Activity: lcl, 48 h; method in brief: as §1
[3] = (§2) Cytotoxicity against p53 deficient human SKOV3 cells assessed as reduction in cell viability after 48 hrs by 7AAD-staining based FACS analysis; assay type: functional; conditions: SK-OV-3, 48 h, read-out: LD50 (the source's name); method in brief: as §1
[4] = (§3) Cytotoxicity against human MCF7 cells harboring wild type p53 assessed as reduction in cell viability after 48 hrs by 7AAD-staining based FACS analysis; assay type: functional; conditions: MCF7, 48 h, read-out: LD50 (the source's name); method in brief: as §1
[5] = Cytotoxicity against human MCF10A cells harboring wild type p53 assessed as reduction in cell viability after 48 hrs by 7AAD-staining based FACS analysis; assay type: toxicity, MCF-10A; conditions: for CC50 at 48 h: MCF10A cells harboring wild type p53, read-out: LD50; for Activity: mcf-10a, 48 h; method in brief: as §1
[6] = Terminal half life in human plasma at 20 mg/m2 iv, administered for 2 to 10 mins after dexamethasone addition by LC-MS/MS analysis; assay type: ADME, cell-free; conditions: read-out: beta t1/2
[7] = (§4) Cytotoxicity against human RD-ES cells harboring p53 mutant assessed as reduction in cell viability after 48 hrs by 7AAD-staining based FACS analysis; assay type: functional; conditions: read-out: LD50 (the source's name); method in brief: as §1
[8] = (§5) Cytotoxicity against human KGN cells harboring wild type p53 assessed as reduction in cell viability after 48 hrs by 7AAD-staining based FACS analysis; assay type: functional; conditions: read-out: LD50 (the source's name); method in brief: as §1
[9] = Inhibition of bovine alpha chymotrypsin using Ala-Ala-Phe-7-AMC as substrate measured for 10 mins by spectrophotometric analysis; parameters: species or system Bos taurus
Method in brief: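 Enzyme was bovine α-chymotrypsin. Compounds were tested up to a top concentration of 25000 nM. Ki values are the mean of three separate experiments, with variation between experiments below ±10%.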

[10] = Inhibition of chymotrypsin like activity of rabbit 20S proteasome using Suc-Leu-Leu-Val-Tyr-AMC as substrate preincubated for 15 mins followed by substrate addition measured after 2 hrs by fluorescence-based assay; parameters: species or system Oryctolagus cuniculus
[11] = (§6) Cytotoxicity against human U266 cells harboring mutant p53 assessed as reduction in cell viability after 48 hrs by 7AAD-staining based FACS analysis; assay type: functional; conditions: U-266, 48 h, read-out: LD50 (the source's name); method in brief: as §1
[12] = Inhibition of trypsin like activity of rabbit 20S proteasome using Bz-Val-Gly-Arg-AMC as substrate preincubated for 15 mins followed by substrate addition measured after 2 hrs by fluorescence-based assay; parameters: species or system Oryctolagus cuniculus
[13] = (§7) Cytotoxicity against human WE68 cells harboring wild type p53 assessed as reduction in cell viability after 48 hrs by 7AAD-staining based FACS analysis; assay type: functional; conditions: WE68, 48 h, read-out: LD50 (the source's name); method in brief: as §1
[14] = Cytotoxicity against human IMR90 cells harboring wild type p53 assessed as reduction in cell viability after 48 hrs by 7AAD-staining based FACS analysis; assay type: toxicity, IMR-90; conditions: for CC50 at 48 h: IMR90 cells harboring wild type p53, read-out: LD50; for Activity: imr-90, 48 h; method in brief: as §1
[15] = Inhibition of caspase like activity of rabbit 20S proteasome using Ac-nLPnLD-AMC as substrate preincubated for 15 mins followed by substrate addition measured after 2 hrs by fluorescence-based assay; parameters: species or system Oryctolagus cuniculus
[16] = (§8) Cytotoxicity against human MDA-MB-468 cells harboring mutant p53 assessed as reduction in cell viability after 48 hrs by 7AAD-staining based FACS analysis; assay type: functional; conditions: MDA-MB-468, 48 h, read-out: LD50 (the source's name); method in brief: as §1
MCF7 [17] = assay: Inhibition of 26S proteasome in human MCF7 cells assessed as accumulation of high molecular weight polyubiquitin-conjugated proteins at 35 nM after 4 hrs by Western blot analysis; assay type: cell-based
MDA-MB-468 [18] = assay: Inhibition of 26S proteasome in human MDA-MB-468 cells assessed as accumulation of high molecular weight polyubiquitin-conjugated proteins at 35 nM after 4 hrs by Western blot analysis; assay type: cell-based
SK-OV-3 = assay: as §2; assay type: functional; method in brief: as §1
MCF7 [19] = assay: as §3; assay type: functional; method in brief: as §1
U-266 [20] = assay: Selectivity ratio of LD50 for human U266 cells to LD50 for human NCI-H929 cells; assay type: functional
[21] = Selectivity ratio of LD50 for human SKOV3 cells to LD50 for human KGN cells; assay type: functional
NCI-H929 = assay: (§9) Cytotoxicity against human NCI-H929 cells harboring wild type p53 assessed as reduction in cell viability after 48 hrs by 7AAD-staining based FACS analysis; assay type: functional; method in brief: as §1
[22] = as §9; assay type: functional; conditions: NCI-H929, 48 h, read-out: LD50 (the source's name); method in brief: as §1
[23] = biological target: T1, Proteasome subunit beta type-8 (Mus musculus, UniProt P28063); assay: Inhibition of chymotrypsin like activity of mouse spleen 20S proteasome beta5i subunit using Suc-Leu-Leu-Val-Tyr-AMC as substrate preincubated for 15 mins followed by substrate addition measured after 2 hrs by fluorescence-based assay
T1 sequence (P28063 whole entry): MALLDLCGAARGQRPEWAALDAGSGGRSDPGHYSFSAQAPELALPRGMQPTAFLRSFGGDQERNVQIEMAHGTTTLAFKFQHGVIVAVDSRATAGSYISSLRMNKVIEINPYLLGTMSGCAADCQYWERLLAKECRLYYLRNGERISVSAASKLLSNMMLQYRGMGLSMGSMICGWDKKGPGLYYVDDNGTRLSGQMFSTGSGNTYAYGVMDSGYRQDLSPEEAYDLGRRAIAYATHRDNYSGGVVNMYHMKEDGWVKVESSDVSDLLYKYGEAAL

Oryctolagus cuniculus = species on record: Oryctolagus cuniculus; assay: Selectivity ratio of IC50 for caspase like activity of rabbit 20S proteasome to IC50 for chymotrypsin like activity of rabbit 20S proteasome
RD-ES = assay: as §4; assay type: functional; method in brief: as §1
KGN = assay: as §5; assay type: functional; method in brief: as §1
U-266 [24] = assay: as §6; assay type: functional; method in brief: as §1
WE68 = assay: as §7; assay type: functional; method in brief: as §1
MDA-MB-468 [25] = assay: as §8; assay type: functional; method in brief: as §1
[26] = Inhibition of chymotrypsin like activity of rabbit 20S proteasome using Suc-LLVY-AMC as substrate preincubated for 15 mins followed by substrate addition measured after 2 hrs by microplate-fluorometric analysis; parameters: species or system Oryctolagus cuniculus

SMILES	CC50 at 48 h [1] [nM]	CC50 at 48 h [2] [nM]	CC50 [3] [nM]	CC50 [4] [nM]	CC50 at 48 h [5] [nM]	CC50 [7] [nM]	CC50 [8] [nM]	Ki [9] [nM]	IC50 [10] [nM]	CC50 [11] [nM]	IC50 [12] [nM]	CC50 [13] [nM]	CC50 at 48 h [14] [nM]	IC50 [15] [nM]	CC50 [16] [nM]	Polyubiquitin-conjugate accumulation (MCF7 [17])	polyubiquitin accumulation (active/inactive) (MDA-MB-468 [18])	CC50 [22] [nM]	IC50 [23] [nM]	Ratio IC50 (Oryctolagus cuniculus)	also measured
CC(C)C[C@H](NC(=O)[C@H](CCc1ccccc1)NC(=O)CN1CCOCC1)C(=O)N[C@@H](Cc1ccccc1)C(=O)N[C@@H](CC(C)C)C(=O)[C@@]1(C)CO1 [CARFILZOMIB]	350	30	320	4500	320	43	450	> 25000	23.1	60	> 25000	80	130	> 25000	330	Active	Active	–	–	–	half-life [6]: 5 to 20 min
C=CCOc1ccc(CCC(=O)c2ccc(C(=O)N[C@@H](Cc3ccc(OCC=C)cc3)C(=O)N[C@@H](CC(C)C)B3O[C@@H]4C[C@@H]5C[C@@H](C5(C)C)[C@]4(C)O3)[nH]2)cc1	1080	90	1500	3000	9000	65	180	> 25000	20.9	29	> 25000	65	150	4180	50	Active	Active	9	483	200	Activity [1]: Dose-dependent effect; Activity [2]: Dose-dependent effect; Activity (SK-OV-3): Dose-dependent effect; Activity (MCF7 [19]): Dose-dependent effect; Selectivity ratio (U-266 [20]): 2; Selectivity ratio [21]: 5; Activity [5]: Dose-dependent effect; Activity (NCI-H929): Dose-dependent effect; Activity (RD-ES): Dose-dependent effect; Activity (KGN): Dose-dependent effect; Activity (U-266 [24]): Dose-dependent effect; Activity (WE68): Dose-dependent effect; Activity [14]: Dose-dependent effect; Activity (MDA-MB-468 [25]): Dose-dependent effect
CC[C@H](C)[C@H](NC(=O)[C@H](CCCCN=[N+]=[N-])NC(=O)OCc1ccccc1)C(=O)N[C@@H](Cc1ccccc1)B1O[C@@H]2C[C@@H]3C[C@@H](C3(C)C)[C@]2(C)O1	60	–	46	79	1250	33	48	7130	21	14	> 25000	14	8	2450	24	–	–	12	13.8	117	Activity [1]: Dose-dependent effect; Activity [2]: Dose-dependent effect; Activity (SK-OV-3): Dose-dependent effect; Activity (MCF7 [19]): Dose-dependent effect; Activity [5]: Dose-dependent effect; Activity (NCI-H929): Dose-dependent effect; Activity (RD-ES): Dose-dependent effect; Activity (KGN): Dose-dependent effect; Activity (U-266 [24]): Dose-dependent effect; Activity (WE68): Dose-dependent effect; Activity [14]: Dose-dependent effect; Activity (MDA-MB-468 [25]): Dose-dependent effect
C=CCOc1ccc(CCC(=O)c2ccc(C(=O)N[C@@H](Cc3ccc(OCC=C)cc3)C(=O)N[C@@H](Cc3ccccc3)B3O[C@@H]4C[C@@H]5C[C@@H](C5(C)C)[C@]4(C)O3)[nH]2)cc1	–	–	–	–	–	–	–	1310	104	–	> 25000	–	–	3340	–	–	–	–	113	32.1	–
CC[C@H](C)[C@H](NC(=O)[C@H](CCCCN=[N+]=[N-])NC(=O)OCc1ccccc1)C(=O)N[C@@H](CC(C)C)B1O[C@@H]2C[C@@H]3C[C@@H](C3(C)C)[C@]2(C)O1	500	30	370	1500	5000	35	65	> 25000	14.1	15	> 25000	35	200	1600	30	Active	Active	6.4	118	113	Activity [1]: Dose-dependent effect; Activity [2]: Dose-dependent effect; Activity (SK-OV-3): Dose-dependent effect; Activity (MCF7 [19]): Dose-dependent effect; Selectivity ratio (U-266 [20]): 2; Selectivity ratio [21]: 5; Activity [5]: Dose-dependent effect; Activity (NCI-H929): Dose-dependent effect; Activity (RD-ES): Dose-dependent effect; Activity (KGN): Dose-dependent effect; Activity (U-266 [24]): Dose-dependent effect; Activity (WE68): Dose-dependent effect; Activity [14]: Dose-dependent effect; Activity (MDA-MB-468 [25]): Dose-dependent effect
CC(C)C[C@H](NC(=O)[C@H](Cc1ccccc1)NC(=O)c1cnccn1)B(O)O [BORTEZOMIB]	480	20	1600	9800	1500	40	180	1820	34.6	18	> 25000	100	130	108	37	Active	Active	6.6	16.8	–	–
C#CCOc1ccc(C[C@@H](C=O)NC(=O)[C@@H](NC(=O)[C@H](CCCCN=[N+]=[N-])NC(=O)OCc2ccccc2)[C@H](C)CC)cc1	–	–	–	–	–	–	–	–	–	–	–	–	–	–	–	–	–	–	–	–	IC50 [26]: 21 nM
